In ChEMBL document CHEMBL3112537, “A novel series of 6-substituted 3-(pyrrolidin-1-ylmethyl)chromen-2-ones as selective monoamine oxidase (MAO) A inhibitors” (Eur J Med Chem, 2014):
The source made the active and inactive calls. No cut-off for these calls is given here.

Assays:
[1] = system: Rattus norvegicus; test: In vivo inhibition of MAO-A in Sprague-Dawley rat assessed as 5-hydroxyindoleacetic acid in brain striatum at 53 umol/kg, sc after 1 hr by HPLC/EC analysis relative to control; assay type: functional; set-up: scale not given: the % may be the effect or the level left
Summary of the method: (§1)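 Freely moving rats were given a subcutaneous dose and sacrificed 1 h later. Striatal DOPAC, 3-MT and 5-HIAA were measured post mortem and expressed as % of saline control (n = 4). Significance was tested by Student's t-test (P < 0.05).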

[2] = system: Rattus norvegicus; test: In vivo inhibition of MAO-A in Sprague-Dawley rat assessed as 3-methoxytyramine level in brain striatum at 53 umol/kg, sc after 1 hr by HPLC/EC analysis relative to control; assay type: functional; set-up: scale not given: the % may be the effect or the level left; summary of the method: as §1
[3] = system: Rattus norvegicus; test: In vivo inhibition of MAO-A in Sprague-Dawley rat assessed as 3,4-dihydroxyphenylacetic acid level in brain striatum at 53 umol/kg, sc after 1 hr by HPLC/EC analysis relative to control; assay type: functional; set-up: scale not given: the % may be the effect or the level left; summary of the method: as §1
[4] = system: Rattus norvegicus; test: In vivo inhibition of MAO-A in Sprague-Dawley rat assessed as 5-hydroxyindoleacetic acid in brain striatum at 37 umol/kg, sc after 1 hr by HPLC/EC analysis relative to control; assay type: functional; set-up: scale not given: the % may be the effect or the level left
Summary of the method: (§2)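 Freely moving rats dosed subcutaneously and sacrificed 1 h later. Striatal DOPAC, 3-MT and 5-HIAA were measured post mortem and expressed as % of saline control (n = 4). Significance was by Student's t-test, P < 0.05.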

[5] = system: Rattus norvegicus; test: In vivo inhibition of MAO-A in Sprague-Dawley rat assessed as 3-methoxytyramine level in brain striatum at 37 umol/kg, sc after 1 hr by HPLC/EC analysis relative to control; assay type: functional; set-up: scale not given: the % may be the effect or the level left; summary of the method: as §2
[6] = system: Rattus norvegicus; test: In vivo inhibition of MAO-A in Sprague-Dawley rat assessed as 3,4-dihydroxyphenylacetic acid level in brain striatum at 37 umol/kg, sc after 1 hr by HPLC/EC analysis relative to control; assay type: functional; set-up: scale not given: the % may be the effect or the level left; summary of the method: as §2
[7] = system: Rattus norvegicus; test: In vivo inhibition of MAO-A in Sprague-Dawley rat assessed as 5-hydroxyindoleacetic acid in brain striatum at 80 umol/kg, sc after 1 hr by HPLC/EC analysis relative to control; assay type: functional; set-up: scale not given: the % may be the effect or the level left; summary of the method: as §2
[8] = system: Rattus norvegicus; test: In vivo inhibition of MAO-A in Sprague-Dawley rat assessed as 3-methoxytyramine level in brain striatum at 80 umol/kg, sc after 1 hr by HPLC/EC analysis relative to control; assay type: functional; set-up: scale not given: the % may be the effect or the level left; summary of the method: as §2
[9] = system: Rattus norvegicus; test: In vivo inhibition of MAO-A in Sprague-Dawley rat assessed as 3,4-dihydroxyphenylacetic acid level in brain striatum at 80 umol/kg, sc after 1 hr by HPLC/EC analysis relative to control; assay type: functional; set-up: scale not given: the % may be the effect or the level left; summary of the method: as §2
[10] = biological target: T1, Amine oxidase [flavin-containing] B (Homo sapiens, UniProt P27338); test: Inhibition of human recombinant MAO-B assessed as kynuramine oxidation to 4-hydroxyquinoline after 40 mins by LC-MS/MS analysis
T1 sequence (P27338 whole entry): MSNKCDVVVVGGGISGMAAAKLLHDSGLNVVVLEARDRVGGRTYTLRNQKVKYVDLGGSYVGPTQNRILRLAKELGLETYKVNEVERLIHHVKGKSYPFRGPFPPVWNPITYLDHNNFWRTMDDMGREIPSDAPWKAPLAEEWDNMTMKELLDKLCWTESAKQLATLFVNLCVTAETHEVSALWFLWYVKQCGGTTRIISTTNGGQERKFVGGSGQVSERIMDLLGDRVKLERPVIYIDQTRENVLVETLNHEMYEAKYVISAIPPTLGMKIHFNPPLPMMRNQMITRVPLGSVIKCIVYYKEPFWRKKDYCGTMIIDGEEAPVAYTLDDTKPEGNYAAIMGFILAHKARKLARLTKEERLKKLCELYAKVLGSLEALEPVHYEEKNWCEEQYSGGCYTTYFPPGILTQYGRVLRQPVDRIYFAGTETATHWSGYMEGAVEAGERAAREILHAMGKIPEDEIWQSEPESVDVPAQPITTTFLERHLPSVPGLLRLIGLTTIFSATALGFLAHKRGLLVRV
Summary of the method: (§3)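 Human MAO A and MAO B inhibition using kynuramine as a mixed substrate for both isoforms. IC50 is given as the mean ± SE of duplicate determinations.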

[11] = biological target: T2, Amine oxidase [flavin-containing] A (Homo sapiens, UniProt P21397); test: Inhibition of human recombinant MAO-A assessed as kynuramine oxidation to 4-hydroxyquinoline after 40 mins by LC-MS/MS analysis; summary of the method: as §3
T2 sequence (P21397 whole entry): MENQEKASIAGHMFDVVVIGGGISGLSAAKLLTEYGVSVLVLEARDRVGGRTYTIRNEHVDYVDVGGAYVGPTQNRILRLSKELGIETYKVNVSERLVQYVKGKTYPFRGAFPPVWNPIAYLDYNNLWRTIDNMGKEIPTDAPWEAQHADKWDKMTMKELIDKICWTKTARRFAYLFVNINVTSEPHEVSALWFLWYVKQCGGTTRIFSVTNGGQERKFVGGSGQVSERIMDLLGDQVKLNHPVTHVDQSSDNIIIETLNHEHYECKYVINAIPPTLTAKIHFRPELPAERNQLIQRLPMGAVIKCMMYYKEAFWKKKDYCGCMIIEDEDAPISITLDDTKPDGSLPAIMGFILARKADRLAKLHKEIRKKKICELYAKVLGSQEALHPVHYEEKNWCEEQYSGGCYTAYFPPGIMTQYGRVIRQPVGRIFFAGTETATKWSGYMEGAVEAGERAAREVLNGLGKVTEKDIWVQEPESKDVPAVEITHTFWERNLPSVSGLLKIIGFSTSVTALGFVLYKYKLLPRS

[12] = biological target: Sodium-dependent noradrenaline transporter (Homo sapiens) (UniProt P23975); test: Displacement of [3H]-nisoxetin from human norepinephrine transporter at 1 uM relative to control
Summary of the method: (§4)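 Competition binding run by a contract lab, read as % inhibition of control specific binding at a single test concentration. Radioligand per target: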

[13] = biological target: Sodium-dependent serotonin transporter (Homo sapiens) (UniProt P31645); test: Displacement of [3H]-imipramine from human serotonin transporter at 1 uM relative to control; summary of the method: as §4
[14] = biological target: Sodium-dependent dopamine transporter (Homo sapiens) (UniProt Q01959); test: Displacement of [3H]BTCP from human dopamine transporter at 1 uM relative to control; summary of the method: as §4
[15] = biological target: Histamine H1 receptor (Homo sapiens) (UniProt P35367); test: Displacement of histamine from human histamine H1 receptor at 1 uM relative to control; summary of the method: as §4
[16] = biological target: Adrenergic receptor alpha-2 (Rattus norvegicus) (UniProt P22086+P19328+P22909); test: Displacement of [3H]-RX-821002 from rat alpha-2 adrenergic receptor at 1 uM relative to control; summary of the method: as §4
[17] = biological target: T3, Adrenergic receptor alpha-1 (Rattus norvegicus) (UniProt P15823+P23944+P43140); test: Displacement of [3H]-prazosin from rat alpha-1 adrenergic receptor at 1 uM relative to control; summary of the method: as §4
[18] = biological target: 5-hydroxytryptamine receptor 2A (Homo sapiens) (UniProt P28223); test: Displacement of [3H]-ketanserin from human 5-HT2A receptor at 1 uM relative to control; summary of the method: as §4
[19] = biological target: T4, 5-hydroxytryptamine receptor 1A (Homo sapiens) (UniProt P08908); test: Displacement of [3H]8-OH-DPAT from human 5-HT1A receptor at 1 uM relative to control; summary of the method: as §4
T4 sequence (whole entry): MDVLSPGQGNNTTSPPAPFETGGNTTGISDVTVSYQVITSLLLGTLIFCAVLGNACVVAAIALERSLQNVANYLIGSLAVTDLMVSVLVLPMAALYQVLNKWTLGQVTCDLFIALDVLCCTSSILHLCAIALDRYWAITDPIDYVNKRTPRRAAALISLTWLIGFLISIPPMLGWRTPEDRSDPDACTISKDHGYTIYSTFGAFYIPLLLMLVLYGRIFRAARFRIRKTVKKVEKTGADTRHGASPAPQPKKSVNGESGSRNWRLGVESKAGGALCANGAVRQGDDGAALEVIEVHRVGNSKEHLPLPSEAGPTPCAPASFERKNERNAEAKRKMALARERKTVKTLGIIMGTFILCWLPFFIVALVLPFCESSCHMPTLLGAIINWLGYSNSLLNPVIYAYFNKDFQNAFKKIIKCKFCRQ

[20] = organism: Homo sapiens; test: Selectivity index, ratio of IC50 for human recombinant MAO-B to IC50 for human recombinant MAO-A
Summary of the method: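 Selectivity index for MAO A = IC50(MAO B)/IC50(MAO A), with both human isoforms assayed against kynuramine substrate.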

[21] = biological target: Sodium-dependent serotonin transporter (Homo sapiens) (UniProt P31645); test: Displacement of [3H]-imipramine from human serotonin transporter at 10 uM relative to control; summary of the method: as §4
[22] = system: Rattus norvegicus; test: In vivo inhibition of MAO-A in Sprague-Dawley rat assessed as decrease in 3,4-dihydroxyphenylacetic acid level in brain striatum at 43 umol/kg, sc up to 2 hrs by microdialysis method; assay type: functional, organism-based
Summary of the method: (§5)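 Single subcutaneous dose to freely moving rats. Striatal DOPAC and 3-MT were sampled by microdialysis and measured by HPLC/EC over 2 h after dosing at time 0. Levels are expressed as % of saline control (n = 1–2).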

[23] = system: Rattus norvegicus; test: In vivo inhibition of MAO-A in Sprague-Dawley rat assessed as increase in 3-methoxytyramine level in brain striatum at 43 umol/kg, sc up to 2 hrs by microdialysis method; assay type: functional, organism-based; summary of the method: as §5
[24] = biological target: T3, Adrenergic receptor alpha-1 (Rattus norvegicus); test: Displacement of [3H]-prazosin from rat alpha-1 adrenergic receptor at 10 uM relative to control; summary of the method: as §4
[25] = biological target: T1, Amine oxidase [flavin-containing] B; test: Inhibition of MAO-B (unknown origin)
[26] = biological target: T2, Amine oxidase [flavin-containing] A; test: Inhibition of MAO-A (unknown origin)
[27] = Metabolic stability in rat liver microsomes assessed as compound remaining at 5 uM after 60 mins by LC-MS/MS analysis; assay type: ADME; conditions: read-out: Stability
Summary of the method: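 Incubation with rat liver microsomes, read as % of compound remaining after 60 min.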

[28] = system: Rattus norvegicus; test: In vivo inhibition of MAO-A in Sprague-Dawley rat assessed as 5-hydroxyindoleacetic acid in brain striatum at 86 umol/kg, sc after 1 hr by HPLC/EC analysis relative to control; assay type: functional; set-up: scale not given: the % may be the effect or the level left; summary of the method: as §2
[29] = system: Rattus norvegicus; test: In vivo inhibition of MAO-A in Sprague-Dawley rat assessed as 3-methoxytyramine level in brain striatum at 86 umol/kg, sc after 1 hr by HPLC/EC analysis relative to control; assay type: functional; set-up: scale not given: the % may be the effect or the level left; summary of the method: as §2
[30] = system: Rattus norvegicus; test: In vivo inhibition of MAO-A in Sprague-Dawley rat assessed as 3,4-dihydroxyphenylacetic acid level in brain striatum at 86 umol/kg, sc after 1 hr by HPLC/EC analysis relative to control; assay type: functional; set-up: scale not given: the % may be the effect or the level left; summary of the method: as §2
[31] = biological target: D(2) dopamine receptor (Homo sapiens, UniProt P14416); test: Antagonist activity at dopamine D2 receptor (unknown origin) expressed in HEK cells co-expressing Gqi5 assessed as inhibition of dopamine-induced effect by FLIPR assay; assay type: cell-based, HEK293
Chain of D(2) dopamine receptor (P14416 whole entry): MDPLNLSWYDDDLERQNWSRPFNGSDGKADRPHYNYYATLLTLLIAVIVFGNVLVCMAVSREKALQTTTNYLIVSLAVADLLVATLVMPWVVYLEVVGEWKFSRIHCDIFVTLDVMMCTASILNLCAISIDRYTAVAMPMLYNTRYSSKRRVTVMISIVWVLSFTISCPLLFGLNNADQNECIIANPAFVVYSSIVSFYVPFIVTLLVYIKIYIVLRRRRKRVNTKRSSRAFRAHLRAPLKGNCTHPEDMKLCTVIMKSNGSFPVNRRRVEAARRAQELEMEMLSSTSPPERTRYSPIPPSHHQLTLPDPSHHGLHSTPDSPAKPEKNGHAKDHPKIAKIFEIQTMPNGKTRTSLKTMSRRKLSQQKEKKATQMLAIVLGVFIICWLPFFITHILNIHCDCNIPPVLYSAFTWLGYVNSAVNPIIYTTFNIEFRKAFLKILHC

Chain of Sodium-dependent dopamine transporter (Homo sapiens) (Q01959 whole entry): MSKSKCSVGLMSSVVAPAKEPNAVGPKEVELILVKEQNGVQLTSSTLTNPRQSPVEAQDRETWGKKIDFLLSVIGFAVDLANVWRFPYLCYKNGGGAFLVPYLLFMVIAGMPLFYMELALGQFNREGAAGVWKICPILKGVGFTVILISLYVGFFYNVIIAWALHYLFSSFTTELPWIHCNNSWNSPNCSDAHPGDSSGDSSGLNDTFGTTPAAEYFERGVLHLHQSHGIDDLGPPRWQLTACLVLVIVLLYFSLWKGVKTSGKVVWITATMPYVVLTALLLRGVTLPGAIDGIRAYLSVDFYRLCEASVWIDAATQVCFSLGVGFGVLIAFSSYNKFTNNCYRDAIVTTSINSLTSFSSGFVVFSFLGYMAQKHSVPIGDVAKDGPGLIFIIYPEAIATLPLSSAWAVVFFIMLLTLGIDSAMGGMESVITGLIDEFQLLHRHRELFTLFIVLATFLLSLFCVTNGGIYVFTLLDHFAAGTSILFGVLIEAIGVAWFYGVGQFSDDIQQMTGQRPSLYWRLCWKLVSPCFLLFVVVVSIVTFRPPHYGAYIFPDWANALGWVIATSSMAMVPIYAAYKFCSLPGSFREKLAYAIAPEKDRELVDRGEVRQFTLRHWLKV
Chain of Sodium-dependent serotonin transporter (Homo sapiens) (P31645 whole entry, looked up): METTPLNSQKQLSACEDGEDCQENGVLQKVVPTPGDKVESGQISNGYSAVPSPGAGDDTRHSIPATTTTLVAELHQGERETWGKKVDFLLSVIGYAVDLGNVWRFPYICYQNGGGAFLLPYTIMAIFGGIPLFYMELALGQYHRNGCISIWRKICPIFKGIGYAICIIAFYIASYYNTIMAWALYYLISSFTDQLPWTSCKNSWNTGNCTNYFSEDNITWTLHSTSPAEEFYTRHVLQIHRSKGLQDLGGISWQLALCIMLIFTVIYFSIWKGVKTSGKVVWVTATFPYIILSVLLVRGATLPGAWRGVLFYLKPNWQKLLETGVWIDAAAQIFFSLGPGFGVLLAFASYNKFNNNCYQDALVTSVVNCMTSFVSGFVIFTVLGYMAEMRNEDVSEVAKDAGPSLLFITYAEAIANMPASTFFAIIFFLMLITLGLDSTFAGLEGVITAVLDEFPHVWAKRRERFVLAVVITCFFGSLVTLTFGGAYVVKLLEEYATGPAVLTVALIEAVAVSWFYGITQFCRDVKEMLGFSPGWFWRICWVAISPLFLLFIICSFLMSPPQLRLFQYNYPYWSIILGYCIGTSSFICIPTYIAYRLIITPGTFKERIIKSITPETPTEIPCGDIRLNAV
Chain of Histamine H1 receptor (Homo sapiens) (P35367 whole entry): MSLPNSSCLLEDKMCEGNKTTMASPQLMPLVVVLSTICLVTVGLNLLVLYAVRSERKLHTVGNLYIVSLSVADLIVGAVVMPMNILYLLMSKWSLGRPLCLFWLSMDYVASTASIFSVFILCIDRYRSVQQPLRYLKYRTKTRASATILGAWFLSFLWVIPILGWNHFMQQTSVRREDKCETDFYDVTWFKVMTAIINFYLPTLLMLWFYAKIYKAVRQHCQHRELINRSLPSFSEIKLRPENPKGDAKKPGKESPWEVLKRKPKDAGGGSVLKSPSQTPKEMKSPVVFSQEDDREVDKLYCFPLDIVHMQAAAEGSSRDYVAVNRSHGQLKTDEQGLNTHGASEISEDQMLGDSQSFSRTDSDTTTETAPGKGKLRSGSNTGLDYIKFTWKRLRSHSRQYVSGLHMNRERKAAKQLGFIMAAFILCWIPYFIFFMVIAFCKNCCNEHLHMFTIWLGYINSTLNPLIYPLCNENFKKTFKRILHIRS
Chain of Sodium-dependent noradrenaline transporter (Homo sapiens) (P23975 whole entry): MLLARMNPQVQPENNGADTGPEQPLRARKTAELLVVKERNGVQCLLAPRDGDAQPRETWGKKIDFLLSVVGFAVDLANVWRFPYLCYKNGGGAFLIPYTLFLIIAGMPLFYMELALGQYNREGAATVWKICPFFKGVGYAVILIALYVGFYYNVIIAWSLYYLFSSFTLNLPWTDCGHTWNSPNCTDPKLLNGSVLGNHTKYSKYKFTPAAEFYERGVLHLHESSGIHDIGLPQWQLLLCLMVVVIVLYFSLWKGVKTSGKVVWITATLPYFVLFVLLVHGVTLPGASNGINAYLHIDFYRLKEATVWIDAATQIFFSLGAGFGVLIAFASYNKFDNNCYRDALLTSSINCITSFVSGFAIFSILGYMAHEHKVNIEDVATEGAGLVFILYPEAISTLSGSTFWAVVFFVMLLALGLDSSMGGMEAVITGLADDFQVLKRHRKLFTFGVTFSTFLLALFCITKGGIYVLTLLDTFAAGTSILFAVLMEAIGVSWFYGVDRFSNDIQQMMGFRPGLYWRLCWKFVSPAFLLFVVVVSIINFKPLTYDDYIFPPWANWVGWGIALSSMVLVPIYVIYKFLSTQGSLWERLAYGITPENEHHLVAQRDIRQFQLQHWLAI
Chain of 5-hydroxytryptamine receptor 2A (Homo sapiens) (P28223 whole entry): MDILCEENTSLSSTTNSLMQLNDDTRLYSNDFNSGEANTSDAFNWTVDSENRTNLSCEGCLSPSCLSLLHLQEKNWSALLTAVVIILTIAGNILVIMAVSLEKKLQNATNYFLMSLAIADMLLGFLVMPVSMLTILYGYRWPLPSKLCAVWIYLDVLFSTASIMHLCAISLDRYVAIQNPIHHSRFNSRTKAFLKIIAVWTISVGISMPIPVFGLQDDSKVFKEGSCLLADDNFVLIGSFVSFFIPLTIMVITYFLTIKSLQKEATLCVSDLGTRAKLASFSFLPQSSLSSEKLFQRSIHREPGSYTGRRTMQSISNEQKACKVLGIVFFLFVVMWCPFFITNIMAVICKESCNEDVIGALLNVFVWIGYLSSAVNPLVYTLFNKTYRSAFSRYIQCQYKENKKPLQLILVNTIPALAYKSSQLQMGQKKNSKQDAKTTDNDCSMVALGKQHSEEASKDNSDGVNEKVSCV

SMILES: C#CCN(C)[C@H](C)Cc1ccccc1 [SELEGILINE]
- Activity [1]: 96%
- Activity [2]: 146%
- Activity [3]: 36%

SMILES: O=C(NCCN1CCOCC1)c1ccc(Cl)cc1 [MOCLOBEMIDE]
- Activity [4]: 80%
- Activity [5]: 398%
- Activity [6]: 18%

SMILES: O=c1oc2ccc(O)cc2cc1CN1CCCC1
- Activity [7]: 86%
- Activity [8]: 126%
- Activity [9]: 47%
- IC50 [10]: > 100000 nM
- IC50 [11]: 1460 nM

SMILES: O=c1oc2ccc(C(F)(F)F)cc2cc1CN1CCCC1
- inhibition [12]: 1%
- inhibition [13]: -4%
- inhibition [14]: 8%
- inhibition [15]: 4%
- inhibition [16]: 20%
- inhibition [17]: 4%
- inhibition [18]: 20%
- inhibition [19]: 8%
- Ratio IC50 [20]: > 11.8

SMILES: Nc1ccc2oc(=O)c(CN3CCCC3)cc2c1 [listing 1 of 2 here]
- inhibition [21]: 1%
- inhibition [22]: Active
- inhibition [23]: Active
- inhibition [12]: -2%
- inhibition [14]: 0%
- inhibition [15]: 13%
- inhibition [16]: 2%
- inhibition [24]: 4%
- inhibition [18]: -4%
- inhibition [19]: 0%
- Ratio IC50 [20]: > 26.5

SMILES: O=C(O)c1cc2cc([N+](=O)[O-])ccc2oc1=O
- IC50 [25]: 19.5 nM
- IC50 [26]: 67.6 nM

SMILES: Nc1ccc2oc(=O)c(CN3CCCC3)cc2c1 [listing 2 of 2 here]
- remaining at 1 h, 5 µM [27]: 80%
- Activity [28]: 72%
- Activity [29]: 170%
- Activity [30]: 45%
- IC50 [31]: 16300 nM
- IC50 [10]: > 100000 nM
- IC50 [11]: 3770 nM
